Measured values from ChEMBL document CHEMBL4689842, “EUbOPEN Chemogenomics Library wave 1” (2021).

Test system: HEK-293T
Experiment: Multiplex assay against HEK293T;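 as to Population Tubulin-Different-Phenotype (%): share of the cells with healthy nuclei that show this phenotype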
Type: toxicity, cell-based
Settings: human
Procedure, shortened: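 Hoechst33342, BioTracker Green Microtubule Cytoskeleton Dye, MitoTracker Red and Annexin V Alexa Fluor 680 were added to live cells at seeding, and imaging on a CQ1 microscope at 37°C and 5% CO2 followed compound addition. Gating by CellPathfinder machine learning separated cells into Hoechst high-intensity objects or normal cells, then normal cells into healthy, pyknosed or fragmented nuclei, then pyknosed cells into mitotic or apoptotic. Per cents of healthy-nucleus cells are reported for the tubulin, mitochondrial-mass and membrane-permeability phenotypes.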

[1] = 12 h, 1 µM, compound concentration 1 uM, replicate 1
[2] = 12 h, 1 µM, compound concentration 1 uM, replicate 2
[3] = 12 h, 10 µM, compound concentration 10 uM, replicate 1
[4] = 12 h, 10 µM, compound concentration 10 uM, replicate 2
[5] = 24 h, 1 µM, compound concentration 1 uM, replicate 1
[6] = 24 h, 1 µM, compound concentration 1 uM, replicate 2
[7] = 24 h, 10 µM, compound concentration 10 uM, replicate 1
[8] = 24 h, 10 µM, compound concentration 10 uM, replicate 2
[9] = 48 h, 1 µM, compound concentration 1 uM, replicate 1
[10] = 48 h, 1 µM, compound concentration 1 uM, replicate 2
[11] = 48 h, 10 µM, compound concentration 10 uM, replicate 1
[12] = 48 h, 10 µM, compound concentration 10 uM, replicate 2

Cc1c(P(=S)(c2ccccc2)c2ccccc2)n2ccccc2[n+]1C/C=C/c1ccccc1.[Br-]
Population Apoptotic (%) [1]: 65%
Population Fragmented Nuclei (%) [1]: 12%
Population Healthy Nuclei (%) [1]: 24%
Population Hoechst High Intensity Objects (%) [1]: 17%
Population Membrane Permeable-Phenotype (%) [1]: 6%
Population Mitochondria Different-Phenotype (%) [1]: 93%
Population Mitotic Cells (%) [1]: 34%
Population Normal (%) [1]: 82%
Population Pyknosed Nuclei (%) [1]: 62%
Population Tubulin-Different-Phenotype (%) [1]: 83%
Total Cell Count [1]: 211
Population Apoptotic (%) [2]: 86%
Population Fragmented Nuclei (%) [2]: 6%
Population Healthy Nuclei (%) [2]: 30%
Population Hoechst High Intensity Objects (%) [2]: 5%
Population Membrane Permeable-Phenotype (%) [2]: 0%
Population Mitochondria Different-Phenotype (%) [2]: 87%
Population Mitotic Cells (%) [2]: 13%
Population Normal (%) [2]: 94%
Population Tubulin-Different-Phenotype (%) [2]: 77%
Total Cell Count [2]: 138
Population Apoptotic (%) [3]: 34%
Population Fragmented Nuclei (%) [3]: 31%
Population Healthy Nuclei (%) [3]: 2%
Population Hoechst High Intensity Objects (%) [3]: 21%
Population Membrane Permeable-Phenotype (%) [3]: 14%
Population Mitochondria Different-Phenotype (%) [3]: 28%
Population Mitotic Cells (%) [3]: 65%
Population Normal (%) [3]: 78%
Population Pyknosed Nuclei (%) [3]: 65%
Population Tubulin-Different-Phenotype (%) [3]: 100%
Total Cell Count [3]: 398
Population Apoptotic (%) [4]: 82%
Population Fragmented Nuclei (%) [4]: 9%
Population Healthy Nuclei (%) [4]: 6%
Population Hoechst High Intensity Objects (%) [4]: 14%
Population Membrane Permeable-Phenotype (%) [4]: 0%
Population Mitochondria Different-Phenotype (%) [4]: 54%
Population Mitotic Cells (%) [4]: 17%
Population Normal (%) [4]: 85%
Population Pyknosed Nuclei (%) [4]: 84%
Population Tubulin-Different-Phenotype (%) [4]: 90%
Total Cell Count [4]: 192
Population Apoptotic (%) [5]: 62%
Population Fragmented Nuclei (%) [5]: 20%
Population Healthy Nuclei (%) [5]: 18%
Population Hoechst High Intensity Objects (%) [5]: 19%
Population Membrane Permeable-Phenotype (%) [5]: 3%
Population Mitochondria Different-Phenotype (%) [5]: 90%
Population Mitotic Cells (%) [5]: 37%
Population Normal (%) [5]: 80%
Population Pyknosed Nuclei (%) [5]: 61%
Population Tubulin-Different-Phenotype (%) [5]: 87%
Total Cell Count [5]: 217
Population Apoptotic (%) [6]: 88%
Population Fragmented Nuclei (%) [6]: 6%
Population Healthy Nuclei (%) [6]: 41%
Population Hoechst High Intensity Objects (%) [6]: 7%
Population Membrane Permeable-Phenotype (%) [6]: 0%
Population Mitochondria Different-Phenotype (%) [6]: 98%
Population Mitotic Cells (%) [6]: 11%
Population Normal (%) [6]: 92%
Population Pyknosed Nuclei (%) [6]: 51%
Population Tubulin-Different-Phenotype (%) [6]: 85%
Total Cell Count [6]: 147
Population Apoptotic (%) [7]: 52%
Population Fragmented Nuclei (%) [7]: 36%
Population Healthy Nuclei (%) [7]: 0%
Population Hoechst High Intensity Objects (%) [7]: 21%
Population Membrane Permeable-Phenotype (%) [7]: 0%
Population Mitochondria Different-Phenotype (%) [7]: 100%
Population Mitotic Cells (%) [7]: 47%
Population Normal (%) [7]: 78%
Population Pyknosed Nuclei (%) [7]: 62%
Total Cell Count [7]: 389
Population Apoptotic (%) [8]: 86%
Population Fragmented Nuclei (%) [8]: 12%
Population Healthy Nuclei (%) [8]: 14%
Population Hoechst High Intensity Objects (%) [8]: 13%
Population Membrane Permeable-Phenotype (%) [8]: 16%
Population Mitochondria Different-Phenotype (%) [8]: 72%
Population Mitotic Cells (%) [8]: 13%
Population Normal (%) [8]: 86%
Population Pyknosed Nuclei (%) [8]: 72%
Population Tubulin-Different-Phenotype (%) [8]: 100%
Total Cell Count [8]: 195
Population Apoptotic (%) [9]: 69%
Population Fragmented Nuclei (%) [9]: 24%
Population Healthy Nuclei (%) [9]: 1%
Population Hoechst High Intensity Objects (%) [9]: 22%
Population Membrane Permeable-Phenotype (%) [9]: 0%
Population Mitochondria Different-Phenotype (%) [9]: 0%
Population Mitotic Cells (%) [9]: 30%
Population Normal (%) [9]: 77%
Population Pyknosed Nuclei (%) [9]: 73%
Population Tubulin-Different-Phenotype (%) [9]: 66%
Total Cell Count [9]: 209
Population Apoptotic (%) [10]: 92%
Population Fragmented Nuclei (%) [10]: 7%
Population Healthy Nuclei (%) [10]: 57%
Population Hoechst High Intensity Objects (%) [10]: 8%
Population Membrane Permeable-Phenotype (%) [10]: 4%
Population Mitochondria Different-Phenotype (%) [10]: 91%
Population Mitotic Cells (%) [10]: 8%
Population Normal (%) [10]: 91%
Population Pyknosed Nuclei (%) [10]: 34%
Population Tubulin-Different-Phenotype (%) [10]: 89%
Total Cell Count [10]: 157
Population Apoptotic (%) [11]: 65%
Population Fragmented Nuclei (%) [11]: 45%
Population Healthy Nuclei (%) [11]: 1%
Population Hoechst High Intensity Objects (%) [11]: 22%
Population Membrane Permeable-Phenotype (%) [11]: 0%
Population Mitochondria Different-Phenotype (%) [11]: 100%
Population Mitotic Cells (%) [11]: 34%
Population Normal (%) [11]: 77%
Population Pyknosed Nuclei (%) [11]: 53%
Total Cell Count [11]: 379
Population Apoptotic (%) [12]: 95%
Population Fragmented Nuclei (%) [12]: 12%
Population Healthy Nuclei (%) [12]: 27%
Population Hoechst High Intensity Objects (%) [12]: 14%
Population Membrane Permeable-Phenotype (%) [12]: 9%
Population Mitochondria Different-Phenotype (%) [12]: 95%
Population Mitotic Cells (%) [12]: 4%
Population Normal (%) [12]: 85%
Population Pyknosed Nuclei (%) [12]: 59%
Population Tubulin-Different-Phenotype (%) [12]: 100%
Total Cell Count [12]: 175

Cl.Cn1c2c(c3ccc(Cl)c(Cl)c31)C(C#N)C1(CCNCC1)NC2=O (stereo unspecified)
Population Apoptotic (%) [1]: 17%
Population Fragmented Nuclei (%) [1]: 13%
Population Healthy Nuclei (%) [1]: 66%
Population Hoechst High Intensity Objects (%) [1]: 10%
Population Membrane Permeable-Phenotype (%) [1]: 8%
Population Mitochondria Different-Phenotype (%) [1]: 6%
Population Mitotic Cells (%) [1]: 82%
Population Normal (%) [1]: 89%
Population Pyknosed Nuclei (%) [1]: 19%
Population Tubulin-Different-Phenotype (%) [1]: 10%
Total Cell Count [1]: 650
Population Apoptotic (%) [2]: 2%
Population Fragmented Nuclei (%) [2]: 6%
Population Healthy Nuclei (%) [2]: 87%
Population Hoechst High Intensity Objects (%) [2]: 3%
Population Membrane Permeable-Phenotype (%) [2]: 3%
Population Mitochondria Different-Phenotype (%) [2]: 7%
Population Mitotic Cells (%) [2]: 97%
Population Normal (%) [2]: 96%
Population Pyknosed Nuclei (%) [2]: 5%
Total Cell Count [2]: 1592
Population Apoptotic (%) [3]: 24%
Population Fragmented Nuclei (%) [3]: 16%
Population Healthy Nuclei (%) [3]: 30%
Population Hoechst High Intensity Objects (%) [3]: 20%
Population Membrane Permeable-Phenotype (%) [3]: 23%
Population Mitochondria Different-Phenotype (%) [3]: 14%
Population Mitotic Cells (%) [3]: 75%
Population Normal (%) [3]: 79%
Population Pyknosed Nuclei (%) [3]: 52%
Population Tubulin-Different-Phenotype (%) [3]: 76%
Total Cell Count [3]: 698
Population Apoptotic (%) [4]: 17%
Population Fragmented Nuclei (%) [4]: 3%
Population Healthy Nuclei (%) [4]: 74%
Population Hoechst High Intensity Objects (%) [4]: 4%
Population Membrane Permeable-Phenotype (%) [4]: 24%
Population Mitochondria Different-Phenotype (%) [4]: 25%
Population Mitotic Cells (%) [4]: 82%
Population Normal (%) [4]: 95%
Population Pyknosed Nuclei (%) [4]: 22%
Population Tubulin-Different-Phenotype (%) [4]: 95%
Total Cell Count [4]: 983
Population Apoptotic (%) [5]: 16%
Population Fragmented Nuclei (%) [5]: 11%
Population Healthy Nuclei (%) [5]: 77%
Population Hoechst High Intensity Objects (%) [5]: 7%
Population Membrane Permeable-Phenotype (%) [5]: 17%
Population Mitochondria Different-Phenotype (%) [5]: 5%
Population Mitotic Cells (%) [5]: 83%
Population Normal (%) [5]: 92%
Population Pyknosed Nuclei (%) [5]: 10%
Population Tubulin-Different-Phenotype (%) [5]: 17%
Total Cell Count [5]: 747
Population Apoptotic (%) [6]: 5%
Population Fragmented Nuclei (%) [6]: 24%
Population Healthy Nuclei (%) [6]: 72%
Population Hoechst High Intensity Objects (%) [6]: 3%
Population Membrane Permeable-Phenotype (%) [6]: 7%
Population Mitochondria Different-Phenotype (%) [6]: 1%
Population Mitotic Cells (%) [6]: 94%
Population Normal (%) [6]: 96%
Population Pyknosed Nuclei (%) [6]: 2%
Population Tubulin-Different-Phenotype (%) [6]: 11%
Total Cell Count [6]: 2758
Population Apoptotic (%) [7]: 25%
Population Fragmented Nuclei (%) [7]: 19%
Population Healthy Nuclei (%) [7]: 32%
Population Hoechst High Intensity Objects (%) [7]: 19%
Population Membrane Permeable-Phenotype (%) [7]: 16%
Population Mitochondria Different-Phenotype (%) [7]: 22%
Population Mitotic Cells (%) [7]: 74%
Population Normal (%) [7]: 80%
Population Pyknosed Nuclei (%) [7]: 47%
Population Tubulin-Different-Phenotype (%) [7]: 86%
Total Cell Count [7]: 669
Population Apoptotic (%) [8]: 12%
Population Fragmented Nuclei (%) [8]: 5%
Population Healthy Nuclei (%) [8]: 81%
Population Hoechst High Intensity Objects (%) [8]: 9%
Population Membrane Permeable-Phenotype (%) [8]: 13%
Population Mitochondria Different-Phenotype (%) [8]: 25%
Population Mitotic Cells (%) [8]: 87%
Population Normal (%) [8]: 91%
Population Pyknosed Nuclei (%) [8]: 13%
Population Tubulin-Different-Phenotype (%) [8]: 94%
Total Cell Count [8]: 1033
